Results on 40 molecules are retold here after ChEMBL document CHEMBL3407466, “Discovery of an oral respiratory syncytial virus (RSV) fusion inhibitor (GS-5806) and clinical proof of concept in a human RSV challenge study” (J Med Chem, 2015).

The nature of series [1]: Lipophilicity, log D of the compound by chromatography. Type of series: physicochemical.
Series [2] is described as follows: Oral bioavailability in Sprague-Dawley rat at 4 mg/kg. Type of series: ADME, organism-based. Particulars: in vivo; call rule not given here. In a few lines:
(§1)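 IV parameters were taken from a 1 mg/kg dose given as a 30 min infusion.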

Series [3] concerns Plasma. Description: Drug uptake in dog lung relative to plasma level. In kind it is ADME, Canis lupus familiaris.
Series [4] can be described thus: Terminal half life in po dosed beagle dog. Type of series: ADME, organism-based, Canis lupus familiaris. Particulars: in vivo, read-out: beta t1/2 (converted).
Series [5] in a line: Ratio of AUC (0 to 12 hrs) in lung to AUC (0 to 12 hrs) in plasma of Sprague-Dawley rat at 1 mg/kg, iv. On the set-up: dose 1 mg/kg, route intravenous. In kind it is ADME, organism-based.
Series [6] can be described thus: Volume of distribution at steady state in Sprague-Dawley rat. Type of series: ADME, organism-based. Particulars: in vivo, read-out: Vdss.
Series [7] in a line: Clearance in cynomolgus monkey at 1 mg/kg, iv administered as infusion over 30 mins. In kind it is ADME, organism-based, Macaca fascicularis. The conditions noted are these: in vivo. Set-up: dose 1 mg/kg, route intravenous.
A short description of series [8]: Clearance in Sprague-Dawley rat at 1 mg/kg, iv administered as infusion over 30 mins. In kind it is ADME, organism-based. On the set-up: dose 1 mg/kg, route intravenous. Particulars: in vivo. The procedure, abridged:
as §1

Series [9] can be described thus: Volume of distribution at steady state in beagle dog. Type of series: ADME, organism-based, Canis lupus familiaris. The conditions noted are these: in vivo, read-out: Vdss.
A short description of series [10]: Ratio of AUC (0 to 12 hrs) in epithelial lining fluid to AUC (0 to 12 hrs) in plasma of Sprague-Dawley rat at 1 mg/kg, iv. Set-up: dose 1 mg/kg, route intravenous. Type of series: ADME, organism-based.
Series [11] can be described thus: Oral bioavailability in beagle dog at 4 mg/kg. Particulars: in vivo. In kind it is ADME, organism-based, Canis lupus familiaris.
The nature of series [12]: Terminal half life in po dosed cynomolgus monkey. The conditions noted are these: in vivo, read-out: beta t1/2 (converted). In kind it is ADME, organism-based, Macaca fascicularis.
A short description of series [13]: Volume of distribution at steady state in cynomolgus monkey. Type of series: ADME, organism-based, Macaca fascicularis. The conditions noted are these: in vivo, read-out: Vdss.
Series [14] is described as follows: Clearance in beagle dog at 1 mg/kg, iv administered as infusion over 30 mins. In kind it is ADME, organism-based, Canis lupus familiaris. On the set-up: dose 1 mg/kg, route intravenous. The conditions noted are these: in vivo.
The next series concerns Lung. Description: Drug uptake in lung tissue of Sprague-Dawley rat at 1 mg/kg, iv relative to plasma level. Type of series: ADME, organism-based. Set-up: dose 1 mg/kg, route intravenous. The conditions noted are these: in vivo.
For series [15], the system named is Plasma. Description: Drug uptake in epithelial lining fluid of Sprague-Dawley rat at 1 mg/kg, iv relative to plasma level. Type of series: ADME, organism-based. Set-up: dose 1 mg/kg, route intravenous. Particulars: in vivo.
A short description of series [16]: Drug uptake in bovine lung relative to plasma level. Particulars: cattle. In kind it is ADME, Bos taurus.
Series [17] in a line: Oral bioavailability in cynomolgus monkey at 4 mg/kg. Type of series: ADME, organism-based, Macaca fascicularis. The conditions noted are these: in vivo.
Series [18] in a line: Terminal half life in po dosed Sprague-Dawley rat. Type of series: ADME, organism-based. The conditions noted are these: in vivo, read-out: beta t1/2 (converted).
A short description of series [19]: Terminal half life in po dosed human. Type of series: ADME, organism-based. Particulars: in vivo, read-out: beta t1/2 (converted).

For orientation: chromatographic logD means a lipophilicity value derived from retention on a column. The Kp is the ratio of the level in a tissue or fluid to that in plasma or blood. The clearance is the volume of plasma or blood freed of the substance per unit of time.

The molecule `Cc1cn2nc([C@@H]3CCCCN3C(=O)c3cc(Cl)ccc3NS(C)(=O)=O)cc2nc1N1CCC(F)(F)C1` returned a chromatographic logD in [1] of 4.2. Same read-out and setting: to `Cc1cn2nc([C@@H]3CCCCN3C(=O)c3cc(Cl)ccc3NS(C)(=O)=O)cc2nc1N1CC[C@H](C#N)C1` belongs 3.6; to `CC(=O)Nc1ccccc1C(=O)N1CCCC[C@H]1c1cc2[nH]c(C)c(C)c(=O)n2n1`, 0.88; to `Cc1cn2nc([C@@H]3CCCCN3C(=O)c3cc(Cl)ccc3NS(C)(=O)=O)cc2nc1N1CC[C@@H](C#N)C1`, 3.7. Turning to `Cc1ccc(NS(C)(=O)=O)c(C(=O)N2CCCC[C@H]2c2cc3nc(C)c(C)c(C)n3n2)c1`, the chromatographic logD in [1] came to 3.1. Further, in series [2], the bioavailability came out at 26%. Molecule `Cc1[nH]c2cc([C@@H]3CCCCN3C(=O)c3ccccc3N)nn2c(=O)c1C` came in with a chromatographic logD in series [1] of 1.4.

In series [1], `Cc1[nH]c2cc([C@@H]3CCCCN3C(=O)c3cccc(F)c3NS(C)(=O)=O)nn2c(=O)c1C` returned a chromatographic logD of 1.3. In series [1], `Cc1cn2nc([C@@H]3CCCCN3C(=O)c3cc(Cl)ccc3NS(C)(=O)=O)cc2nc1N1CC(N)C1` displayed a chromatographic logD of 2.1. Besides, in series [2], the bioavailability was determined as 67%. In turn, `Cc1[nH]c2cc([C@@H]3CCCCN3C(=O)c3cc(Cl)ccc3NS(C)(=O)=O)nn2c(=O)c1C` returned a chromatographic logD in [1] of 1.9. Same read-out and setting: the value for `Cc1cn2nc([C@@H]3CCCCN3C(=O)c3cc(Cl)ccc3NS(C)(=O)=O)cc2nc1N1CC(F)C1` was 3.7; that for `Cc1[nH]c2cc([C@@H]3CCCCN3C(=O)c3cc(F)ccc3NS(C)(=O)=O)nn2c(=O)c1C` was 1.4; that for `Cc1[nH]c2cc([C@@H]3CCCCN3C(=O)c3ccccc3N(C)S(C)(=O)=O)nn2c(=O)c1C` was 1.1. In [1], `Cc1cn2nc([C@@H]3CCCCN3C(=O)c3cc(Cl)ccc3NS(C)(=O)=O)cc2nc1N1CC[C@@H](N)C1` came in with a chromatographic logD of 2. Regarding `Cc1cn2nc([C@@H]3CCCCN3C(=O)c3cc(Cl)ccc3NS(C)(=O)=O)cc2nc1N1CCC1`, the chromatographic logD in series [1] was 3.8. `Cc1ccc(NS(C)(=O)=O)c(C(=O)N2CCCC[C@H]2c2cc3nc(C4CC4)ccn3n2)c1` registered a chromatographic logD in series [1] of 3.7. Turning to `Cc1[nH]c2cc([C@@H]3CCCCN3C(=O)c3ccc(F)cc3NS(C)(=O)=O)nn2c(=O)c1C`, the chromatographic logD in [1] is 1.5. In series [1], `Cc1[nH]c2cc([C@@H]3CCCCN3C(=O)c3cc(Br)ccc3NS(C)(=O)=O)nn2c(=O)c1C` displayed a chromatographic logD of 2. Molecule `Cc1[nH]c2cc([C@@H]3CCCCN3C(=O)c3ccccc3NS(C)(=O)=O)nn2c(=O)c1C` yielded a chromatographic logD in series [1] of 1.3. The bioavailability in [2] is 1.5%. In series [1], `Cc1cn2nc([C@@H]3CCCCN3C(=O)c3cc(Cl)ccc3NS(C)(=O)=O)cc2nc1N1CC(C#N)C1` had a chromatographic logD of 3.3. The molecule `Cc1cn2nc([C@@H]3CCCCN3C(=O)c3cc(Cl)ccc3NS(C)(=O)=O)cc2nc1N1CC[C@H](O)C1` displayed a chromatographic logD in series [1] of 2.9. In turn, `Cc1[nH]c2cc([C@@H]3CCCCN3C(=O)c3ccccc3NS(=O)(=O)C3CC3)nn2c(=O)c1C` had a chromatographic logD in series [1] of 1.6. The molecule `COC(=O)Nc1ccccc1C(=O)N1CCCC[C@H]1c1cc2[nH]c(C)c(C)c(=O)n2n1` had a chromatographic logD in series [1] of 1.3. In series [1], `Cc1cn2nc([C@@H]3CCCCN3C(=O)c3cc(Cl)ccc3NS(C)(=O)=O)cc2nc1N1CC[C@@H](O)C1` displayed a chromatographic logD of 2.8. The bioavailability in series [2] was 71%.

Take `Cc1cn2nc([C@@H]3CCCCN3C(=O)c3ccccc3NS(C)(=O)=O)cc2nc1C`: the chromatographic logD in [1] was determined as 3. For the same molecule, the bioavailability in series [2] worked out at 18%. In series [1], `Cc1ccc(NS(C)(=O)=O)c(C(=O)N2CCCC[C@H]2c2cc3nc(C)c(C)cn3n2)c1` had a chromatographic logD of 3.1. Besides, the bioavailability in series [2] came out at 86%. `CNc1c(C)c(C)nc2cc([C@@H]3CCCCN3C(=O)c3ccccc3NS(C)(=O)=O)nn12` came in with a chromatographic logD in series [1] of 2.6. With `Cc1ccc(NS(C)(=O)=O)c(C(=O)N2CCCC[C@H]2c2cc3nc(C4CC4)cc(C)n3n2)c1`, in [1], the chromatographic logD amounted to 3.5. Moreover, the bioavailability in series [2] was 42%. As to `Cc1ccc(NS(C)(=O)=O)c(C(=O)N2CCCC[C@H]2c2cc3nc(C)cc(C)n3n2)c1`, in series [1], the chromatographic logD worked out at 2.7.

Take `Cc1[nH]c2cc([C@@H]3CCCCN3C(=O)c3cc(C(F)(F)F)ccc3NS(C)(=O)=O)nn2c(=O)c1C`: the chromatographic logD in series [1] was 1.9. With `Cc1ccc(NS(C)(=O)=O)c(C(=O)N2CCCC[C@H]2c2cc3nc(C4CC4)c(C)cn3n2)c1`, in series [1], the chromatographic logD came to 4.1. The molecule `Cc1cn2nc([C@@H]3CCCCN3C(=O)c3cc(Cl)ccc3NS(C)(=O)=O)cc2nc1N1CC(O)C1` yielded a chromatographic logD in series [1] of 2.7. Also, the bioavailability in [2] turned out to be 42%. In series [1], `Cc1[nH]c2cc([C@@H]3CCCCN3C(=O)c3ccccc3O)nn2c(=O)c1C` displayed a chromatographic logD of 1.1.

`Cc1[nH]c2cc([C@@H]3CCCCN3C(=O)c3c(Cl)cccc3NS(C)(=O)=O)nn2c(=O)c1C` had a chromatographic logD in series [1] of 1.8. In turn, `Cc1[nH]c2cc([C@@H]3CCCCN3C(=O)c3cc(-c4ccccc4)ccc3NS(C)(=O)=O)nn2c(=O)c1C` displayed a chromatographic logD in series [1] of 2.6. In series [1], `CNc1c(C)c(C)nc2cc([C@@H]3CCCCN3C(=O)c3cc(C)ccc3NS(C)(=O)=O)nn12` displayed a chromatographic logD of 2.8. Molecule `Cc1cn2nc([C@@H]3CCCCN3C(=O)c3cc(Cl)ccc3NS(C)(=O)=O)cc2nc1N1CCCC1` gave a chromatographic logD in series [1] of 4.4. The same measure, in the same setting: the value for `Cc1[nH]c2cc([C@@H]3CCCCN3C(=O)c3ccccc3)nn2c(=O)c1C` was 1.4. With `Cc1cn2nc([C@@H]3CCCCN3C(=O)c3cc(Cl)ccc3NS(C)(=O)=O)cc2nc1N1CC[C@H](N)C1` [PRESATOVIR], the Drug uptake result is listed as “Active” with Plasma [3], “Not Active” in the series on Lung, “Not Active” with Plasma [15] and “Active” in [16]. The half-life in [4] was 8.9 h; in [12], 10 h; in [18] it was 3.4 h; in series [19], 35 h. For the same molecule, the Kp was 26 in series [5] and 10 in [10]. For the same molecule, the Vd came to 9.75 L/kg in [6], 2.91 L/kg in series [9] and 4.95 L/kg in series [13]. Also, the chromatographic logD in [1] stood at 2. Moreover, the clearance in [7] was 6 mL/min/kg; in [8], 32.2 mL/min/kg; in series [14], 3.83 mL/min/kg. The bioavailability is 130% in series [11], 46% in [2] and 60% in series [17]. In [1], `Cc1ccc(NS(C)(=O)=O)c(C(=O)N2CCCC[C@H]2c2cc3[nH]c(C)c(C)c(=O)n3n2)c1` displayed a chromatographic logD of 1.7.

In series [1], `Cc1nc2cc([C@@H]3CCCCN3C(=O)c3ccccc3NS(C)(=O)=O)nn2c(C)c1C` displayed a chromatographic logD of 2.7.
